KCC2 mod – modulates chloride dependent transport by human KCC2; B-score of Tl+ flux slope (higher = more flux/activation; lower = inhibition) at 10 µM; KCC2 cells, thallium flux FluoZin-2 fluorescence; 190,000 compounds, 2.2% hits; AID 1456; Q9H2X9;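 active means thallium flux slope and its plate-corrected score both differing from the plate sample mean at a set confidence after two filtering rounds, in either direction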;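 further: slope of fluorescence scaled to starting intensity during 10 to 20 s after thallium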
RGS4 inh – human RGS4 inhibition | HEK293 M3R/RGS4 inducible, Fluo-4 calcium flux; active compounds read high; triggered by carbachol at its EC20 | B-score at 10 µM | 310,000 compounds, 0.45% hits | AID 463165;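 active means B-score, a plate-corrected calcium signal, over three deviations above library mean, with baseline fluorescence within five deviations of library mean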;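 further: RGS4 expression induced by doxycycline in cells with stable M3 receptor; B-score is computed from the integrated fluorescence ratio over baseline after carbachol; higher B-score means a larger calcium signal and so more RGS4 inhibition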
Target sequence (P49798 whole entry, looked up): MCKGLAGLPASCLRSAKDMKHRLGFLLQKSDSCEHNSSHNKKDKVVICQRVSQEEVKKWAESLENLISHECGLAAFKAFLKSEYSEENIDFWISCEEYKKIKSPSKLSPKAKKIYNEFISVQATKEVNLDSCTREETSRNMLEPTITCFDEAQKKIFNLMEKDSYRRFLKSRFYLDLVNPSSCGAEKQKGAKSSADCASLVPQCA
MrgX1 antag – human MrgX1 receptor antagonism, primary screen. 310,000 compounds, 1.3% hits. AID 588676. MRGX1-HEK293 calcium flux, Fluo-4, BAM8-22 antagonism; active compounds read low. B-score at 10 µM;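 active means calcium-response B-score plate-corrected more than 3 library SD below zero, starting fluorescence within 5 deviations, no agonist response on first addition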;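 further: peak minus trough fluorescence over baseline after final BAM8-22 challenge near maximal dose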
Target sequence (Q96LB2 whole entry, looked up): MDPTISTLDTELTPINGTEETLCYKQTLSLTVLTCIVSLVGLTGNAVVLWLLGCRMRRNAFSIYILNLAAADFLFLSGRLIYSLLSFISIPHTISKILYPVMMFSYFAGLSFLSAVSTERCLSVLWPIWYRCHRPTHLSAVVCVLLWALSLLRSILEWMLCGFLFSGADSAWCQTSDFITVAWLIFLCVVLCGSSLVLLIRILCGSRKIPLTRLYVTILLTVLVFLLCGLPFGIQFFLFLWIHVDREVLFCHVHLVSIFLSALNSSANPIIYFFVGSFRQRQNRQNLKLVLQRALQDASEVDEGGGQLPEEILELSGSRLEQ
MrgX1 agonist – agonists of human MrgX1 receptor; Q96LB2; MrgX1-HEK293 cells, Fluo-4 calcium fluorescence, agonist mode; active compounds read high; B-score at 10 µM; 310,000 compounds, 0.44% hits; AID 588627;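 active means calcium response B-score plate-corrected fluorescence ratio at least 3 library SD, with starting fluorescence B-score inside 5 SD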
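System: HEK293 cells stably expressing human MrgX1 receptor; Dosing: test compound in the initial addition of three; Schedule: overnight plating, then 30 min 37 °C plus 30 min room-temperature dye loading; Detection: kinetic calcium dye fluorescence, Fluo-4 NW; Controls: per-plate positive and negative controls for Z′ factor.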
MrgX1 PAM – allosterically activates human MrgX1 receptor signaling; 310,000 compounds, 0.63% hits; MrgX1-HEK293, Fluo-4 calcium flux, FDSS; active compounds read high; AID 588675; B-score at 10 µM; Q96LB2;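 active means plate-corrected calcium response at least 3 library SD above typical, normal starting fluorescence, not activating the receptor alone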;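 further: compound read alongside a low EC10 to EC30 dose of BAM8-22 agonist; peak minus trough fluorescence over baseline measured at the second addition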
RGS4 pot – RGS4 potentiation or activation; HEK293 M3R/inducible RGS4, carbachol calcium flux Fluo4; active compounds read low; B-score at 10 µM; 310,000 compounds, 0.92% hits;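 active means B-score of the integrated calcium signal more than 4 SD below the library mean, with starting fluorescence not abnormally high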;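 further: negative B-score means reduced calcium response which marks RGS4 activation or potentiation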
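Test system: HEK293 cells with stable M3R and inducible RGS4; also added: carbachol at ECmax as muscarinic agonist stimulus; schedule: dye loading 30 min 37 °C, buffer rest 30 min RT; technique: kinetic calcium fluorescence imaging with Fluo4-AM dye, 2 µM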
MrgX1 ant reconf – confirmation of human MrgX1 receptor antagonists; shares compounds with MrgX1 antag; MrgX1-HEK293, BAM8-22 calcium flux, Fluo-4; active compounds read low; remaining BAM8-22 calcium response % of control (active compounds read low), % at 10 µM; 2,300 compounds, 19% hits; AID 602420;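 active means remaining agonist calcium response no higher than 100% minus 3 SD of agonist-only control wells, with starting fluorescence near control levels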;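 further: agonist BAM8-22 given at a near maximal EC90 to ECmax level; peak minus minimum fluorescence divided by baseline after agonist addition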
HEK293 Ca flux – MrgX1 antagonist counter-screen hit in parental HEK293 cells | 4,000 compounds, 2% hits | fluorescence ratio F(max-min)/F0 at 10 µM | Fluo-4 calcium fluorescence, FDSS | shares compounds with MrgX1 antag;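 active means duplicate-averaged calcium fluorescence ratio at least three times the standard deviation of buffer wells, a nonspecific response in parental cells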
HEK293 Ca counter – MrgX1 allosteric activator counter-screen hit in parental HEK293 cells | shares compounds with MrgX1 antag | parental HEK293 calcium flux, Fluo-4 fluorescence ratio; active compounds read high | fluorescence ratio F(max-min)/F0 at 10 µM | 4,000 compounds, 0.4% hits | AID 624114;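 active means calcium fluorescence ratio, averaged over duplicates, at least 3 SD of the buffer-well ratio, meaning a nonspecific response in receptor-free cells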;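 further: untransfected parental HEK293 lacking MrgX1 used as counterscreen for MrgX1 allosteric activators; fluorescence change taken during the second addition on a kinetic imager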
HEK293 Ca cntr2 – activity in parental HEK293 cells lacking MrgX1 receptor; shares compounds with MrgX1 antag; Fluo-4 calcium fluorescence (FDSS); active compounds read high; 4,000 compounds, 8.7% hits; fluorescence ratio F(max-min)/F0 at 10 µM;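 active means calcium fluorescence ratio at least three times the spread of buffer wells, meaning a non-specific response in parental cells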
* marks the source's active call; other numbers are inactive results; i = inactive; nt = no result shown. An excerpt weighted towards active compounds, which were near 4.7% of everything screened.

SMILES | KCC2 mod | RGS4 inh | MrgX1 antag | MrgX1 agonist | MrgX1 PAM | RGS4 pot | MrgX1 ant reconf | HEK293 Ca flux | HEK293 Ca counter | HEK293 Ca cntr2
Cc1ccc2c(C(=O)CN3CCN(c4ccccc4)CC3)c(C)[nH]c2c1 | nt | i | -7.3* | i | i | i | i | i | i | i
COc1ccc(OC)c(NC(=O)Nc2cccc3ccccc23)c1 | nt | i | -4.6* | i | i | i | i | i | i | i
CN1C(=O)CC(N2CCN(CC(N)=O)CC2)C1=O (centres undefined) | nt | i | -5.6* | i | i | i | i | i | i | i
Cc1cccc(C(=O)OCC(=O)N(C)c2ccccc2)c1C | nt | i | i | i | i | i | nt | nt | nt | nt
COc1ccc(N(C)S(=O)(=O)c2ccc3c(c2)NC(=O)CC(=O)N3)c(OC)c1 | nt | i | i | i | i | i | nt | nt | nt | nt
CNC(=O)COC(=O)c1ccc2c(c1)NC(=O)C1CCCN21 (centres undefined) | nt | i | i | i | i | i | nt | nt | nt | nt
O=C(NCCC1=CCCCC1)c1ccc(F)cc1 | 0.44 | i | -6.2* | i | i | i | i | i | i | i
Cc1cccc(NCc2n[nH]c(=S)n2-c2ccccc2)c1 | -0.11 | i | i | i | i | i | nt | nt | nt | nt
CC1(C)CC(=O)N(CC(=O)O)c2ccccc2S1 | -0.37 | i | -4.5* | i | i | i | i | i | i | i
CCN(CC)C(=O)CSc1nc(OC)cc(=O)[nH]1 | 0.39 | i | -9.5* | i | i | i | i | i | i | 53*
COc1ccc2nc(-c3ccccn3)[nH]c2c1 | nt | i | i | i | i | i | nt | nt | nt | nt
CCc1sc(NC(=O)COC)nc1-c1ccccc1 | nt | i | -4.6* | i | i | i | i | i | i | i
CCOC(=O)N1CCN(C(=O)c2cn(CC)c3ccc(S(=O)(=O)N(C)C4CCCCC4)cc3c2=O)CC1 | nt | i | i | i | i | i | nt | nt | nt | nt
CC(C)c1nnc(NC(=O)C2CCCN2C(=O)Nc2cccc(Cl)c2)s1 (centres undefined) | nt | i | i | i | i | i | nt | nt | nt | nt
CC(=C/c1ccccc1)/C=N/n1c(-c2ccco2)n[nH]c1=S | nt | i | i | i | i | i | nt | nt | nt | nt
Cc1ccc(NS(=O)(=O)c2ccc(N3C(=O)CCC3=O)cc2)cc1 | -0.059 | i | -5.4* | i | i | i | i | i | i | i
Cc1cccc(NS(=O)(=O)c2ccc(C(=O)NCC(c3ccccc3)N(C)C)cc2)c1C (centres undefined) | nt | i | -5.2* | i | i | i | 85%* | i | i | i
N#Cc1ccc(-c2csc(NNC(=O)c3ccccc3)n2)cc1 | nt | i | i | i | i | i | nt | nt | nt | nt
CCN(c1ccccc1)c1cc(C)nc2ncnn12 | 0.45 | i | -6.6* | i | i | i | i | i | i | i
COc1ccc2nc(CCN(C)C(=O)C3CCC(=O)N(Cc4cccc(F)c4)C3)[nH]c2c1 (centres undefined) | nt | i | i | i | i | i | nt | nt | nt | nt
CCn1c(C)cc(O)c(C(=O)Nc2cccc(Cl)c2)c1=O | nt | i | i | i | i | i | nt | nt | nt | nt

From PubChem BioAssay
